Assay results: ChEMBL document CHEMBL1144709, “Cycloartane-type triterpenoids from the resinous exudates of Commiphora opobalsamum” (J Nat Prod, 2008)

Key:
[1] = tested on: PC-3; assay: Cytotoxicity against human PC3 cells by MTT assay; format: functional, cell-based
How it was run: (§1)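 Cells in 96-well plates exposed to test compounds for 48 h. MTT (5 mg/mL in PBS) then added and plates held 2 h at 37 °C under 5% CO2. Absorbance read at 570 nm and IC50 values reported.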

[2] = tested on: DU-145; assay: Cytotoxicity against human DU145 cells by MTT assay; format: functional, cell-based; how it was run: as §1

SMILES: C[C@H](C/C=C/C(C)(C)O)[C@H]1CC[C@@]2(C)[C@@H]3CC[C@H]4C(C)(C)[C@@H](O)[C@H](O)[C@H](O)[C@@]45C[C@@]35CC[C@]12C
- IC50 [1]: 10.3 µM
- IC50 [2]: 34.7 µM

SMILES: CC(C)=CCC[C@@H](C)[C@H]1CC[C@@]2(C)[C@@H]3CC[C@H]4C(C)(C)[C@@H](O)C[C@H](O)[C@@]45C[C@@]35CC[C@]12C
- IC50 [1]: > 50 µM
- IC50 [2]: > 50 µM

SMILES: CC(C)=CCC[C@@H](C)[C@H]1CC[C@@]2(C)[C@@H]3CC[C@H]4C(C)(C)[C@@H](OC(=O)CC(C)C)[C@H](O)[C@H](O)[C@@]45C[C@@]35CC[C@]12C
- IC50 [1]: 28.4 µM
- IC50 [2]: > 50 µM

SMILES: CC(=O)O[C@H]1[C@H](O)[C@H](O)[C@]23C[C@]24CC[C@]2(C)[C@@H]([C@H](C)CCC=C(C)C)CC[C@@]2(C)[C@@H]4CC[C@H]3C1(C)C
- IC50 [1]: 15.4 µM
- IC50 [2]: 20.7 µM

SMILES: CC(C)=CCC[C@@H](C)[C@H]1CC[C@@]2(C)[C@@H]3CC[C@H]4C(C)(C)[C@H](O)[C@H](O)[C@H](O)[C@@]45C[C@@]35CC[C@]12C
- IC50 [1]: > 50 µM
- IC50 [2]: > 50 µM

SMILES: CC(=O)O[C@H]1[C@@H](O)[C@H](O)C(C)(C)[C@@H]2CC[C@@H]3[C@]4(CC[C@]5(C)[C@@H]([C@H](C)CCC=C(C)C)CC[C@@]35C)C[C@]124
- IC50 [1]: 13.4 µM
- IC50 [2]: > 50 µM

SMILES: CC(C)=CCC[C@@H](C)[C@H]1CC[C@@]2(C)[C@@H]3CC[C@H]4C(C)(C)[C@@H](O)[C@H](O)[C@H](O)[C@@]45C[C@@]35CC[C@]12C
- IC50 [1]: 10.1 µM
- IC50 [2]: 37.2 µM
